Experiments:
[1] = target: T1, Adenosine receptor A2a (Homo sapiens, UniProt P29274); experiment: Displacement of [3H]ZM241385 from human A2A receptor expressed in HeLa-A2A cells at 10 uM incubated for 30 mins by scintillation counting method based radioligand competitive binding assay; assay type: cell-based
Procedure, shortened: (§1)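 Uses HeLa-A2A membranes, 10 µg protein, buffer 50 mM Tris-HCl, 1 mM EDTA, 10 mM MgCl2, 2 UI/mL adenosine deaminase, pH 7.4. 3 nM [3H]ZM241385; nonspecific with 50 µM NECA. 30 min at 25 °C, GF/C filtration, duplicate wells. Screened at 10 μM; if >80% inhibition, 6 concentrations 10 nM–100 μM, Ki by Cheng-Prusoff.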

[2] = target: T2, Adenosine receptor A1 (Homo sapiens, UniProt P30542); experiment: Displacement of [3H]DPCPX from human A1 receptor expressed in CHO-A1 cells incubated for 60 mins by scintillation counting method based radioligand competitive binding assay; assay type: cell-based
T2 sequence (P30542 whole entry): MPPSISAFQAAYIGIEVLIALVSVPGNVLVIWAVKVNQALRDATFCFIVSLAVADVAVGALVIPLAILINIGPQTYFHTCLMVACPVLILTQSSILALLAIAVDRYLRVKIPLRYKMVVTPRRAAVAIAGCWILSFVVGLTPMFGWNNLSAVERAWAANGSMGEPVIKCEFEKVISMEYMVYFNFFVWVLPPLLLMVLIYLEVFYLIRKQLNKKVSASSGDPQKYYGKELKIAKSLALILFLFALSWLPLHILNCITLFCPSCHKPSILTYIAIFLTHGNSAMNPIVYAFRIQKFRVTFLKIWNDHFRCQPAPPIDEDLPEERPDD
Procedure, shortened: (§2)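 CHO-A1 membranes, 15 μg protein, in 20 mM Hepes, 100 mM NaCl, 10 mM MgCl2, 2 UI/ml adenosine deaminase, pH 7.4. Radioligand 2 nM [3H]DPCPX; nonspecific binding with 10 μM (R)-PIA. Incubated 25 °C for 60 min, filtered, counted, in duplicate. Screen at 10 μM; compounds >80% inhibition tested at 6 concentrations (10 nM–100 μM), Ki by Cheng-Prusoff.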

[3] = target: T3, Adenosine receptor A1 (Homo sapiens) (UniProt P30542); experiment: Displacement of [3H]DPCPX from human A1 receptor expressed in CHO-A1 cells at 10 uM incubated for 60 mins by scintillation counting method based radioligand competitive binding assay; assay type: cell-based; procedure, shortened: as §2
T3 sequence (whole entry): T2 sequence (P30542 whole entry)

[4] = target: T4, Adenosine receptor A2b (Homo sapiens) (UniProt P29275); experiment: Displacement of [3H]DPCPX from human A2B receptor expressed in HEK-293-A2B cells at 10 uM incubated for 30 mins by scintillation counting method based radioligand competitive binding assay; assay type: cell-based
T4 sequence (whole entry): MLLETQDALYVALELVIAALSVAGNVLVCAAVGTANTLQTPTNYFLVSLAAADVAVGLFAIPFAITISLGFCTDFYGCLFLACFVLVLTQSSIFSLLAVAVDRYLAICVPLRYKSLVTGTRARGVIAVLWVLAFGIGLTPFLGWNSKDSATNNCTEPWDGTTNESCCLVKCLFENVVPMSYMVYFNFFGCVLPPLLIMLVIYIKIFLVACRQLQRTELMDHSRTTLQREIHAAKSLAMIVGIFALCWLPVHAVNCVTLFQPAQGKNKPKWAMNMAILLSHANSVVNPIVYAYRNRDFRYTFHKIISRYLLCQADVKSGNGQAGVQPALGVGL
Procedure, shortened: (§3)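 HEK-293-A2B membranes, 18 μg protein, in 50 mM Tris-HCl, 1 mM EDTA, 10 mM MgCl2, 0.1 mM benzamidine, 10 µg/mL bacitracin, 2 UI/mL adenosine deaminase, pH 6.5. Tracer 35 nM [3H]DPCPX; 400 μM NECA defines nonspecific binding. 25 °C for 30 min, GF/C filtration, duplicates. Single-point 10 μM screen, then 6-point curves (10 nM–100 μM), Cheng-Prusoff Ki.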

[5] = target: T5, Adenosine receptor A3 (Homo sapiens) (UniProt P0DMS8); experiment: Displacement of [3H]NECA from human A3 receptor expressed in HeLa-A3 cells at 10 uM incubated for 180 mins by scintillation counting method based radioligand competitive binding assay; assay type: cell-based
T5 sequence (whole entry): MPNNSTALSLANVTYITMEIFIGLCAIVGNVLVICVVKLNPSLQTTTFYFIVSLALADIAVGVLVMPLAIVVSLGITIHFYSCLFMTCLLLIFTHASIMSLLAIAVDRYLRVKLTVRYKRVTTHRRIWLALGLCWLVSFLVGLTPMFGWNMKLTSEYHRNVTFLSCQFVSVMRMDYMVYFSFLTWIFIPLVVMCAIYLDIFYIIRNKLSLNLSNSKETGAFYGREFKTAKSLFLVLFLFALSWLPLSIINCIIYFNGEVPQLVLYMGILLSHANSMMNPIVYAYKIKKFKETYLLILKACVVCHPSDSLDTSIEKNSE
Procedure, shortened: (§4)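 Membranes of HeLa-A3 cells (90 μg protein) in 50 mM Tris-HCl, 1 mM EDTA, 5 mM MgCl2, 2 UI/mL adenosine deaminase, pH 7.4, with 30 nM [3H]NECA. Nonspecific: 100 μM (R)-PIA. 180 min at 25 °C, GF/B filtration, triplicates, scintillation counting. 10 μM single-point inhibition; >80% actives run at 6 concentrations (10 nM–100 μM), pKi via Cheng-Prusoff.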

[6] = target: T6, Adenosine receptor A3 (Homo sapiens, UniProt P0DMS8); experiment: Displacement of [3H]NECA from human A3 receptor expressed in HeLa-A3 cells incubated for 180 mins by scintillation counting method based radioligand competitive binding assay; assay type: cell-based; procedure, shortened: as §4
T6 sequence (P0DMS8 whole entry): T5 sequence (whole entry)

[7] = target: T7, Adenosine receptor A2b (Homo sapiens, UniProt P29275); experiment: Displacement of [3H]DPCPX from human A2B receptor expressed in HEK-293-A2B cells incubated for 30 mins by scintillation counting method based radioligand competitive binding assay; assay type: cell-based; procedure, shortened: as §3
T7 sequence (P29275 whole entry): T4 sequence (whole entry)

[8] = target: T5, Adenosine receptor A3 (Homo sapiens); experiment: Antagonist activity at human A3 receptor in CHO-A3 cells assessed as reduction in NECA-induced inhibition of forskolin-stimulated cAMP accumulation preincubated for 15 mins followed by NECA addition and further incubated for 15 mins by ELISA; assay type: functional, cell-based
Procedure, shortened: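 CHO cells expressing human A3, washed in DMEM F-12 with 25 mM HEPES pH 7.4 and 30 μM rolipram. Compound preincubated 15 min, then NECA (0.1 nM–1 mM) and 10 μM forskolin added for 15 min. cAMP quantified by enzyme immunoassay. Antagonist curves run against 0.1 μM NECA, duplicates. pKB calculated from IC50, agonist level, A50 and Hill slope.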

[9] = target: T1, Adenosine receptor A2a; experiment: Displacement of [3H]ZM241385 from human A2A receptor expressed in HeLa-A2A cells incubated for 30 mins by scintillation counting method based radioligand competitive binding assay; assay type: cell-based; procedure, shortened: as §1
[10] = target: T3, Adenosine receptor A1 (Homo sapiens); experiment: Antagonist activity at human A1 receptor in CHO-A1 cells assessed as reduction in NECA-induced inhibition of forskolin-stimulated cAMP accumulation preincubated for 15 mins followed by NECA addition and further incubated for 15 mins by ELISA; assay type: functional, cell-based
Procedure, shortened: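 CHO-A1 cells stably expressing receptor, grown with dialyzed FBS, washed in F-12 medium with 25 mM HEPES pH 7.4 and 20 μM rolipram. Test compound preincubated 15 min, then NECA (0.1 nM–1 mM) plus 3 μM forskolin added for 15 min. cAMP measured by enzyme immunoassay with TMB readout. pKB derived from antagonist curve against NECA effect.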

T1 sequence (P29274 whole entry): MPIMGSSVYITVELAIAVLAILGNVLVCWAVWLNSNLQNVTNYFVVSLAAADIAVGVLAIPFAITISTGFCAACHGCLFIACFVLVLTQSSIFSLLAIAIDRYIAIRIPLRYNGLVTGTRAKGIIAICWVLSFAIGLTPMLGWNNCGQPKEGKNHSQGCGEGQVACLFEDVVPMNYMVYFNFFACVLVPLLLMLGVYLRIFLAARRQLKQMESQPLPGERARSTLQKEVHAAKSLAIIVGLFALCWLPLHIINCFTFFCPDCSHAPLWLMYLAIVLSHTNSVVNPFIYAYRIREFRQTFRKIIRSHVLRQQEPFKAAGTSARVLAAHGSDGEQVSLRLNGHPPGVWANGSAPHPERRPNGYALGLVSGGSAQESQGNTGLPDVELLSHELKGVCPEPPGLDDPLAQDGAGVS

Compound | inhibition [1] | Ki [2] | inhibition [3] | inhibition [4] | inhibition [5] | Ki [6] | Ki [7] | pKb [8] | Ki [9] | pKb [10]
CN1CCN(c2nc(-c3ccccc3O)nc3c2ncn3C)CC1 | 59.6% | 631 nM | > 80% | 36% | 15.3% | – | – | – | – | –
CN1CCN(c2nc(-c3ccc(Cl)c(Cl)c3)nc3[nH]cnc23)CC1 | 12% | 631 nM | > 80% | 24.1% | > 80% | 39.8 nM | – | – | – | –
Clc1cccc(-c2nc(N3CCCCC3)c3nc[nH]c3n2)c1 | 43.5% | 50.1 nM | > 80% | > 80% | > 80% | 39.8 nM | 1000 nM | – | – | –
Cn1cnc2c(N3CCCCC3)nc(-c3ccccc3Cl)nc21 | 36.4% | – | 35.2% | 32.7% | 2.1% | – | – | – | – | –
Clc1ccc(-c2nc(N3CCCCC3)c3nc[nH]c3n2)cc1 | > 80% | 126 nM | > 80% | 1.4% | > 80% | 7.94 nM | – | 8.2 | 3160 nM | –
CN1CCN(c2nc(-c3ccc(O)cc3)nc3[nH]cnc23)CC1 | 37% | 398 nM | > 80% | 53% | 48% | – | – | – | – | –
Cn1cnc2c(N3CCCCC3)nc(-c3cccc(O)c3O)nc21 | 24.1% | – | 17.2% | 26% | 33.7% | – | – | – | – | –
CN1CCN(c2nc(-c3cccc(Cl)c3)nc3c2ncn3C)CC1 | 21% | – | 45.7% | 19.2% | 38.3% | – | – | – | – | –
CN1CCN(c2nc(-c3ccc(Cl)cc3)nc3[nH]cnc23)CC1 | 15.9% | 398 nM | > 80% | 6.2% | > 80% | 39.8 nM | – | – | – | –
CN1CCN(c2nc(-c3cccc(Cl)c3)nc3[nH]cnc23)CC1 | 52.7% | 79.4 nM | > 80% | 29.9% | > 80% | 100 nM | – | – | – | –
Cn1cnc2c(N3CCCCC3)nc(-c3cccc(O)c3)nc21 | 54.8% | – | 78.5% | 29.3% | 49.1% | – | – | – | – | –
Cn1cnc2c(N3CCCCC3)nc(-c3cccc(Cl)c3)nc21 | 17% | – | 22.4% | 24.2% | 6.1% | – | – | – | – | –
CN1CCN(c2nc(-c3cccc(O)c3)nc3c2ncn3C)CC1 | 4.2% | – | 27.1% | 47.8% | 63.8% | – | – | – | – | –
CN1CCN(c2nc(-c3cccc(O)c3)nc3[nH]cnc23)CC1 | 1% | 158 nM | > 80% | 27% | > 80% | 501 nM | – | – | – | –
CN1CCN(c2nc(-c3ccc(Cl)c(Cl)c3)nc3c2ncn3C)CC1 | 25% | – | 65.2% | 28.3% | 35.3% | – | – | – | – | –
CN1CCN(c2nc(-c3ccc(Cl)c(C(F)(F)F)c3)nc3[nH]cnc23)CC1 | 32% | – | 52.4% | 25.1% | > 80% | 794 nM | – | – | – | –
Cn1cnc2c(N3CCCCC3)nc(-c3cc(Cl)ccc3Cl)nc21 | 2.4% | – | 13.2% | 31% | 5.4% | – | – | – | – | –
Oc1ccc(-c2nc(N3CCCCC3)c3nc[nH]c3n2)cc1 | > 80% | 10 nM | > 80% | > 80% | > 80% | 39.8 nM | 79.4 nM | – | 100 nM | –
Clc1ccc(Cl)c(-c2nc(N3CCCCC3)c3nc[nH]c3n2)c1 | 21% | – | 1.4% | 12.1% | > 80% | 200 nM | – | – | – | –
Oc1cccc(-c2nc(N3CCCCC3)c3nc[nH]c3n2)c1 | > 80% | 10 nM | > 80% | > 80% | > 80% | 63.1 nM | 158 nM | – | 316 nM | 7.9
CN1CCN(c2ncnc3[nH]cnc23)CC1 | 19.1% | – | 9.2% | 14% | 26.9% | – | – | – | – | –
CN1CCN(c2nc(-c3cc(Cl)ccc3Cl)nc3[nH]cnc23)CC1 | 9.1% | 2510 nM | > 80% | 13% | > 80% | 251 nM | – | – | – | –
Clc1ccc(-c2nc(N3CCCCC3)c3nc[nH]c3n2)cc1Cl | 7% | – | 24.1% | 0.7% | > 80% | 79.4 nM | – | – | – | –
Cn1cnc2c(N3CCCCC3)nc(-c3ccccc3O)nc21 | 74.8% | – | 50.5% | 30.2% | 20% | – | – | – | – | –
